Measured values taken from ChEMBL document CHEMBL4118104, “Design, Synthesis, and Evaluation of Orally Bioavailable Quinoline-Indole Derivatives as Innovative Multitarget-Directed Ligands: Promotion of Cell Proliferation in the Adult Murine Hippocampus for the Treatment of Alzheimer's Disease” (J Med Chem, 2018).

What was measured:
Mus musculus [1] = experiment: Toxicity in C57BL/6 mouse assessed as effect on body weight at 677 to 2000 mg/kg, ig measured continuously during first 4 hrs, intermittently for following 24 hrs and occasionally thereafter for 14 consecutive days; format: organism-based; details: in vivo, po
Mus musculus [2] = experiment: Toxicity in double APP/PS1 transgenic Alzheimer's disease mouse model assessed as carcinogenicity in heart at 30 mg/kg/day, po for 80 days; format: organism-based; details: in vivo, 1920 h
In short: (§1)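 APP/PS1 double-transgenic mice, six months old, dosed by intragastric infusion at 30 mg/kg/day in 0.5% CMC-Na for 80 consecutive days (n = 10). Vehicle mice and wild-type C57BL/6 mice received blank 0.5% CMC-Na. Body weight tracked daily; diarrhoea, emesis-like behaviour and mortality monitored. At sacrifice, brain, subcutaneous layer, stomach, intestines, heart, lung, liver, spleen, kidneys and other organs examined for expansion or carcinogenicity.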

Mus musculus [3] = experiment: Toxicity in double APP/PS1 transgenic Alzheimer's disease mouse model assessed as carcinogenicity in subcutaneous layer at 30 mg/kg/day, po for 80 days; format: organism-based; details: in vivo, 1920 h; in short: as §1
Mus musculus [4] = experiment: Cognition enhancement activity in double APP/PS1 transgenic Alzheimer's disease mouse model assessed as time spent in effective region at 30 mg/kg/day, po for 80 days by Morris water maze test (reference value: 9.0 +/- 3.8 sec); format: functional
In short: (§2)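 APP/PS1 mice, six months old, gavaged 30 mg/kg/day in 0.5% CMC-Na for 80 days. Probe trial was a single 90 s free swim with the platform absent; effective region is twice the platform diameter. n = 10, mean ± SD, two-way ANOVA.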

Mus musculus [5] = experiment: Cognition enhancement activity in double APP/PS1 transgenic Alzheimer's disease mouse model assessed as time spent in correct quadrant at 30 mg/kg/day, po for 80 days by Morris water maze test (reference value: 20.6 +/- 4.4 sec); format: functional; in short: as §2
Mus musculus [6] = experiment: Toxicity in C57BL/6 mouse assessed as histological abnormalities of heart at 2000 mg/kg, ig after 14 consecutive days by hematoxylin/eosin dye-based microscopic analysis; format: organism-based; details: in vivo, po
In short: (§3)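 Adult C57BL/6 mice, 12 weeks old, single intragastric doses of 0, 677, 1333 or 2000 mg/kg (n = 6 per dose, 3 male/3 female); behaviour and mortality observed over 14 days; liver, heart, lung and brain examined by HE staining at 2000 mg/kg.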

Mus musculus [7] = experiment: Cognition enhancement activity in double APP/PS1 transgenic Alzheimer's disease mouse model assessed as swimming path length in correct quadrant at 30 mg/kg/day, po for 80 days by Morris water maze test (reference value: 295.3 +/- 46.9 cm); format: functional; in short: as §2
Mus musculus [8] = experiment: Toxicity in C57BL/6 mouse assessed as macroscopic abnormalities of kidney at 677 to 2000 mg/kg, ig after 14 consecutive days; format: organism-based; details: in vivo, po
Mus musculus [9] = experiment: Induction of cell proliferation in C57BL/6 mouse hippocampal neurons in CA1 region assessed as BrdU-incorporation at 0.5 uL/hr, icv for 7 days by immunohistochemical analysis (reference value: 3.2%); format: functional
Mus musculus [10] = experiment: Toxicity in C57BL/6 mouse assessed as histological abnormalities of lung at 2000 mg/kg, ig after 14 consecutive days by hematoxylin/eosin dye-based microscopic analysis; format: organism-based; details: in vivo, po, 336 h; in short: as §3
Mus musculus [11] = experiment: Cognition enhancement activity in double APP/PS1 transgenic Alzheimer's disease mouse model assessed as swimming path length in virtual platform at 30 mg/kg/day, po for 80 days by Morris water maze test (reference value: 9.1 +/- 2.8 cm); format: functional; in short: as §2
Mus musculus [12] = experiment: Induction of cell proliferation in C57BL/6 mouse hippocampal neurons in DG region assessed as BrdU-incorporation at 0.5 uL/hr, icv for 7 days by immunohistochemical analysis (reference value: 7.8%); format: functional
Mus musculus [13] = experiment: Toxicity in C57BL/6 mouse assessed as macroscopic abnormalities of liver at 677 to 2000 mg/kg, ig after 14 consecutive days; format: organism-based; details: in vivo, po
Mus musculus [14] = experiment: Toxicity in double APP/PS1 transgenic Alzheimer's disease mouse model assessed as diarrhea at 30 mg/kg/day, po for 80 days; format: organism-based; details: in vivo, 1920 h; in short: as §1
Mus musculus [15] = experiment: Induction of cell proliferation in C57BL/6 mouse hippocampal neurons in CA3 region assessed as BrdU-incorporation at 30 mg/kg, po administered via gavage for 7 days by immunohistochemical analysis (reference value: 1.5%); format: functional
In short: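 C57BL/6 mice, 12 weeks old, n = 6, individually housed beforehand without wheels. Compound gavaged 30 mg/kg/day for 7 days with daily IP BrdU 50 mg/kg; BrdU+ cells counted by immunohistochemistry per hippocampal volume; two-way ANOVA.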

Mus musculus [16] = experiment: Toxicity in C57BL/6 mouse assessed as macroscopic abnormalities of spleen at 677 to 2000 mg/kg, ig after 14 consecutive days; format: organism-based; details: in vivo, po
Mus musculus [17] = experiment: Toxicity in C57BL/6 mouse assessed as histological abnormalities of brain at 2000 mg/kg, ig after 14 consecutive days by hematoxylin/eosin dye-based microscopic analysis; format: organism-based; details: in vivo, po, 336 h; in short: as §3
Mus musculus [18] = experiment: Induction of cell proliferation in C57BL/6 mouse hippocampal neurons in CA3 region assessed as BrdU-incorporation at 0.5 uL/hr, icv for 7 days by immunohistochemical analysis (reference value: 1.4%); format: functional
Mus musculus [19] = experiment: Toxicity in C57BL/6 mouse assessed as effect on food intake at 677 to 2000 mg/kg, ig measured continuously during first 4 hrs, intermittently for following 24 hrs and occasionally thereafter for 14 consecutive days; format: organism-based; details: in vivo, po
Mus musculus [20] = experiment: Cognition enhancement activity in double APP/PS1 transgenic Alzheimer's disease mouse model assessed as time spent in virtual platform at 30 mg/kg/day, po for 80 days by Morris water maze test (reference value: 1.9 +/- 0.2 sec); format: functional; in short: as §2
Mus musculus [21] = experiment: Cognition enhancement activity in double APP/PS1 transgenic Alzheimer's disease mouse model assessed as swimming path length in effective region at 30 mg/kg/day, po for 80 days by Morris water maze test (reference value: 44.2 +/- 4.9 cm); format: functional; in short: as §2
Mus musculus [22] = experiment: Toxicity in C57BL/6 mouse assessed as macroscopic abnormalities of stomach at 677 to 2000 mg/kg, ig after 14 consecutive days; format: organism-based; details: in vivo, po
Mus musculus [23] = experiment: Toxicity in C57BL/6 mouse assessed as macroscopic abnormalities of intestine at 677 to 2000 mg/kg, ig after 14 consecutive days; format: organism-based; details: in vivo, po
Mus musculus [24] = experiment: Toxicity in C57BL/6 mouse assessed as macroscopic abnormalities of lung at 677 to 2000 mg/kg, ig after 14 consecutive days; format: organism-based; details: in vivo, po, 336 h
Mus musculus [25] = experiment: Toxicity in double APP/PS1 transgenic Alzheimer's disease mouse model assessed as carcinogenicity in stomach at 30 mg/kg/day, po for 80 days; format: organism-based; details: in vivo, 1920 h; in short: as §1
Mus musculus [26] = experiment: Toxicity in double APP/PS1 transgenic Alzheimer's disease mouse model assessed as brain expansion at 30 mg/kg/day, po for 80 days; format: organism-based; details: in vivo, 1920 h; in short: as §1
Mus musculus [27] = experiment: Induction of cell proliferation in C57BL/6 mouse hippocampal neurons in CA2 region assessed as BrdU-incorporation at 0.5 uL/hr, icv for 7 days by immunohistochemical analysis (reference value: 2.4%); format: functional
Mus musculus [28] = experiment: Toxicity in double APP/PS1 transgenic Alzheimer's disease mouse model assessed as carcinogenicity in spleen at 30 mg/kg/day, po for 80 days; format: organism-based; details: in vivo, 1920 h; in short: as §1

`Cl.Oc1ccc2[nH]c(-c3ccc4c(Cl)cc(Cl)c(O)c4n3)cc2c1` was tested, and the Activity (Mus musculus [1]) was “Non-Toxic”, the Activity (Mus musculus [2]) was “Non-Toxic” and the Activity (Mus musculus [3]) was “Non-Toxic”. The Time (Mus musculus [4]) was 18 s, the Time (Mus musculus [5]) was 27.4 s and the Activity (Mus musculus [6]) was “Non-Toxic”. The Activity (Mus musculus [7]) was 533.3 cm, the Activity (Mus musculus [8]) was “Non-Toxic” and the Activity (Mus musculus [9]) was 50.1%. The Activity (Mus musculus [10]) was “Non-Toxic”, the Activity (Mus musculus [11]) was 22.1 cm and the Activity (Mus musculus [12]) was 41.3%. The Activity (Mus musculus [13]) was “Non-Toxic”, the Activity (Mus musculus [14]) was “Non-Toxic” and the Activity (Mus musculus [15]) was 23.9%. For the same compound, the Activity (Mus musculus [16]) was “Non-Toxic”, the Activity (Mus musculus [17]) was “Non-Toxic” and the Activity (Mus musculus [18]) was 36.5%. For the same compound, the Activity (Mus musculus [19]) was “Non-Toxic”, the Time (Mus musculus [20]) was 3.2 s and the Activity (Mus musculus [21]) was 71.3 cm. The Activity (Mus musculus [22]) was “Non-Toxic”, the Activity (Mus musculus [23]) was “Non-Toxic” and the Activity (Mus musculus [24]) was “Non-Toxic”. For the same compound, the Activity (Mus musculus [25]) was “Non-Toxic”, the Activity (Mus musculus [26]) was “Non-Toxic” and the Activity (Mus musculus [27]) was 39.6%. For the same compound, the Activity (Mus musculus [28]) was “Non-Toxic”.

For `Cl.Oc1c(Cl)cc(Cl)c2ccc(-c3cc4cc5c(cc4[nH]3)OCO5)nc12`, the Activity (Mus musculus [1]) was “Non-Toxic”, the Activity (Mus musculus [2]) was “Non-Toxic” and the Activity (Mus musculus [3]) was “Non-Toxic”. The Time (Mus musculus [4]) was 16.7 s, the Time (Mus musculus [5]) was 24 s and the Activity (Mus musculus [6]) was “Non-Toxic”. The Activity (Mus musculus [7]) was 473.5 cm, the Activity (Mus musculus [8]) was “Non-Toxic” and the Activity (Mus musculus [9]) was 49.8%. For the same compound, the Activity (Mus musculus [10]) was “Non-Toxic”, the Activity (Mus musculus [11]) was 15 cm and the Activity (Mus musculus [12]) was 31.2%. For the same compound, the Activity (Mus musculus [13]) was “Non-Toxic”, the Activity (Mus musculus [14]) was “Non-Toxic” and the Activity (Mus musculus [15]) was 17.1%. For the same compound, the Activity (Mus musculus [16]) was “Non-Toxic”, the Activity (Mus musculus [17]) was “Non-Toxic” and the Activity (Mus musculus [18]) was 37.6%. For the same compound, the Activity (Mus musculus [19]) was “Non-Toxic”, the Time (Mus musculus [20]) was 2.6 s and the Activity (Mus musculus [21]) was 65.5 cm. The Activity (Mus musculus [22]) was “Non-Toxic”, the Activity (Mus musculus [23]) was “Non-Toxic” and the Activity (Mus musculus [24]) was “Non-Toxic”. For the same compound, the Activity (Mus musculus [25]) was “Non-Toxic”, the Activity (Mus musculus [26]) was “Non-Toxic” and the Activity (Mus musculus [27]) was 38%. For the same compound, the Activity (Mus musculus [28]) was “Non-Toxic”.
